We go through 28 compounds from ChEMBL document CHEMBL4334471, “Discovery of 1,8-disubstituted-[1,2,3]triazolo[4,5-c]quinoline derivatives as a new class of Hippo signaling pathway inhibitors” (Bioorg Med Chem Lett, 2019).

Calls of active or inactive are those of the source. The rule behind the calls is not given here.

One assay has as its system A549. The assay is described as follows: Inhibition of hippo signalling protein in human A549 cells assessed as increase in CTGF mRNA expression level at 10 uM incubated for 24 hrs by qRT-PCR analysis. The class given is cell-based. In short, it runs like this:
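A549-CTGF cells were exposed to compound or 0.1% DMSO for 24 h before total RNA extraction. Endogenous CTGF mRNA was quantified by real-time PCR. Data were mean ± SEM (n=4) and compared by Student's t-test.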
In general terms: In qPCR the cycle at which signal appears reflects the starting amount.
In the case of `CN1C(=O)c2sccc2N(C)c2nc(Nc3ccc(S(N)(=O)=O)cc3)ncc21`, the inhibition result was “Active”.

For a further assay, the system named is A549. The assay is described as follows: Inhibition of hippo signalling protein in human A549 cells cotransfected with CTGF promoter-driven firefly luciferase and CMV promoter-driven renilla luciferase gene incubated for 24 hrs by dual-luciferase gene assay. The class given is cell-based. In short, it runs like this:
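Dual-luciferase reporter read-out in A549-CTGF cells after 24 h culture with compound. Firefly luciferase is expressed relative to DMSO-treated cells, set as 1. Screening used 10 µM. Values are mean ± SEM of three independent experiments.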
Turning to `CN1C(=O)c2sccc2N(C)c2nc(Nc3ccc(S(N)(=O)=O)cc3)ncc21`, the inhibition entry was “Dose-dependent effect”.

The next assay has as its system A549. The assay can be described thus: Inhibition of hippo signalling protein in human A549 cells cotransfected with CTGF promoter-driven firefly luciferase and CMV promoter-driven renilla luciferase gene assessed as increase in CTGF expression at 10 uM incubated for 24 hrs by dual-luciferase gene assay relative to control.
With `C[C@H](c1cccc(F)c1)n1nnc2cnc3ccc(-c4cnc5[nH]ccc5c4)cc3c21`, the fold change (FC) was 2.1.

With `Fc1ccc(-n2nnc3cnc4ccc(-c5cnc6[nH]ccc6c5)cc4c32)cc1`, the fold change (FC) came out at 3.44.

As to `COc1ccc(-c2ccc3ncc4nnn([C@@H](C)c5ccccc5)c4c3c2)cn1`, the fold change (FC) worked out at 0.996. Still for that read-out and setting: then `C[C@@H](c1ccccc1)n1nnc2cnc3ccc(-c4ccnc5[nH]ccc45)cc3c21`, with 0.549; and `C[C@@H](c1ccccc1)n1nnc2cnc3ccc(-c4ccc(N)cc4)cc3c21`, with 2.24; and `C[C@@H](c1ccccc1)n1nnc2cnc3ccc(-c4cnc(N)nc4)cc3c21`, with 3.49. As to `C[C@@H](c1ccccc1)n1nnc2cnc3ccc(-c4c[nH]c5ncccc45)cc3c21`, the fold change (FC) stood at 1.11. For `CC[C@@H](c1ccccc1)n1nnc2cnc3ccc(-c4cnc5[nH]ccc5c4)cc3c21`, the fold change (FC) stood at 8.06. Take `COc1cccc([C@@H](C)n2nnc3cnc4ccc(-c5cnc6[nH]ccc6c5)cc4c32)c1`: the fold change (FC) was determined as 2.22. On the same count and under the same terms, then `C[C@@H](c1ccccc1)n1nnc2cnc3ccc(-c4ccc(N5CCOCC5)nc4)cc3c21`, with 1.06; and `CC(C)n1nnc2cnc3ccc(-c4cnc5[nH]ccc5c4)cc3c21`, with 3.38. For `C[C@@H](c1ccccc1)n1nnc2cnc3ccc(-c4ccc(C#N)nc4)cc3c21`, the fold change (FC) stood at 1.94. For `C[C@@H](c1ccccc1)n1nnc2cnc3ccc(-c4ccccc4)cc3c21`, the fold change (FC) worked out at 1.43. Regarding `C[C@@H](c1ccccc1)n1nnc2cnc3ccc(-c4ccc5[nH]ccc5c4)cc3c21`, the fold change (FC) came out at 4.6.

For `C[C@H](c1ccccc1)n1nnc2cnc3ccc(-c4cnc5[nH]ccc5c4)cc3c21`, the fold change (FC) was found to be 8.1. As to `CC[C@H](c1ccccc1)n1nnc2cnc3ccc(-c4cnc5[nH]ccc5c4)cc3c21`, the fold change (FC) is 3.72.

Regarding `C[C@@H](c1ccccc1)n1nnc2cnc3ccc(-c4ccc(N)nc4)cc3c21`, the fold change (FC) was determined as 9.09.

With `C[C@@H](c1cccc(F)c1)n1nnc2cnc3ccc(-c4cnc5[nH]ccc5c4)cc3c21`, the fold change (FC) was found to be 4.91. Take `COc1cccc([C@H](C)n2nnc3cnc4ccc(-c5cnc6[nH]ccc6c5)cc4c32)c1`: the fold change (FC) was found to be 3.13.

With `Fc1ccc(Cn2nnc3cnc4ccc(-c5cnc6[nH]ccc6c5)cc4c32)cc1`, the fold change (FC) was 3.87.

`C[C@@H](c1ccccc1)n1nnc2cnc3ccc(-c4ccc(N(C)C)nc4)cc3c21`: the fold change (FC) was determined as 1.19. In the case of `C[C@H](c1ccc(F)cc1)n1nnc2cnc3ccc(-c4cnc5[nH]ccc5c4)cc3c21`, the fold change (FC) amounted to 4.92. In the case of `CN1C(=O)c2sccc2N(C)c2nc(Nc3ccc(S(N)(=O)=O)cc3)ncc21`, the fold change (FC) is 4.92. Take `Cn1nnc2cnc3ccc(-c4cnc5[nH]ccc5c4)cc3c21`: the fold change (FC) was 0.55.

Consider `C[C@@H](c1ccc(F)cc1)n1nnc2cnc3ccc(-c4cnc5[nH]ccc5c4)cc3c21`, for which the fold change (FC) is 6.51. In the case of `C[C@@H](c1ccccc1)n1nnc2cnc3ccc(-c4ccc(Cl)nc4)cc3c21`, the fold change (FC) came to 1.24.

For the compound `C[C@@H](c1ccccc1)n1nnc2cnc3ccc(-c4ccnc(N)c4)cc3c21`, the fold change (FC) is 2.01.

Regarding `C[C@@H](c1ccccc1)n1nnc2cnc3ccc(-c4ccc(N)c(Cl)c4)cc3c21`, the fold change (FC) is 1.73.

In another assay the target is Transcriptional coactivator YAP1 (Homo sapiens) (UniProt P46937). The assay can be described thus: Induction of YAP nuclear translocation in human A549 cells at 10 uM incubated for 8 hrs by immunofluorescence based confocal microscopy. The class given is cell-based. In short, it runs like this: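 A549-CTGF reporter cells were treated for 8 h at 10 µM, with 0.1% DMSO as vehicle control. Cells were then fixed, permeabilized and probed with anti-YAP antibody. DAPI stained the nuclei, and YAP localization was imaged by immunofluorescence.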
Chain of Transcriptional coactivator YAP1 (Homo sapiens) (P46937 whole entry): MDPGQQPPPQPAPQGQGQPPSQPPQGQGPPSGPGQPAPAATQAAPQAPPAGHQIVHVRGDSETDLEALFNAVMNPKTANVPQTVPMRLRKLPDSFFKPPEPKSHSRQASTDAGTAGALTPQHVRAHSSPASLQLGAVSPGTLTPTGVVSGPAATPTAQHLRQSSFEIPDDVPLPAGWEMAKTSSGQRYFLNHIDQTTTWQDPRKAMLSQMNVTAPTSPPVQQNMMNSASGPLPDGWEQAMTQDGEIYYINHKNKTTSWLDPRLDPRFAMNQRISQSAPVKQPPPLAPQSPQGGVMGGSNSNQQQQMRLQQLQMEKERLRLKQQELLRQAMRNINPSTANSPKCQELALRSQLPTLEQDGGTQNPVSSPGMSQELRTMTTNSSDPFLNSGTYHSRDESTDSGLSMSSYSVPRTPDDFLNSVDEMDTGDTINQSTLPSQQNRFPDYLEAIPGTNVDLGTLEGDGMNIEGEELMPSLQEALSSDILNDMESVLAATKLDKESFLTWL
Regarding `CN1C(=O)c2sccc2N(C)c2nc(Nc3ccc(S(N)(=O)=O)cc3)ncc21`, the outcome was Active.
